# Reference: ChEMBL document CHEMBL2429751, “Diterpenoids and sesquiterpenoids from the roots of Illicium majus” (J Nat Prod, 2013)
# Calls of active or inactive are those of the source. The calls are words filed in the database; no cut-off is given here.
# Tests used:
# Coxsackievirus B3 [1] = experiment: Antiviral activity against Coxsackievirus B3 infected in African green monkey Vero cells assessed as protection against virus-induced cytopathic effect after 48 hrs by Reed-Muench analysis; format: functional, organism-based; design: unit not given here
# How it was run: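 Confluent Vero monolayers were infected with 100 TCID50 Cox B3 and allowed 1 h adsorption at 37 °C. Cells were PBS-washed, then kept at 37 °C in maintenance medium with 2% FBS, with or without graded compound concentrations. CPE was scored once virus controls reached 4+, and IC50 was derived by Reed–Muench analysis.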
# Coxsackievirus B3 [2] = experiment: Selectivity index, ratio of TC50 for African green monkey Vero cells to IC50 for Coxsackievirus B3; format: toxicity, cell-based; conditions: read-out: Selectivity Index
# How it was run: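 SI is TC50/IC50. TC50 comes from 48 h Vero CPE cytotoxicity and IC50 from Cox B3 (100 TCID50) CPE inhibition in Vero cells, both by Reed–Muench analysis.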
# Vero = experiment: Cytotoxicity against African green monkey Vero cells after 48 hrs by Reed-Muench analysis; format: cell-based; design: unit not given here; conditions: chlorocebus sabaeus
# How it was run: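 Vero cells were seeded and, after 24 h, exposed to graded compound concentrations for 48 h at 37 °C under 5% CO2. Cell damage was scored microscopically as CPE, and TC50 was calculated by Reed–Muench analysis.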
IC50 (Coxsackievirus B3 [1]),Compound,selectivity ratio (Coxsackievirus B3 [2]),TC50 (Vero),Activity (Coxsackievirus B3 [1])
51.7,C[C@@]12COC(=O)[C@]1(C)[C@@H](O)[C@@]13CC(=O)O[C@@]21CC=C3CO[C@@H]1O[C@H](CO)[C@@H](O)[C@H](O)[C@H]1O,3.9,200,–
17.4,C[C@H](CO)c1ccc2c(c1)CC[C@H]1[C@@](C)(C(=O)O)CCC[C@]21C,8,138.7,–
12.8,C[C@@H](CO)c1ccc2c(c1)CC[C@H]1[C@@](C)(C(=O)O)CCC[C@]21C,5.2,66.7,–
–,C[C@]1(CO)CCC[C@]2(C)c3ccc([C@](C)(O)CO)cc3CC[C@@H]12,–,–,inactive
–,CC(C)c1ccc2c(c1)CC[C@H]1[C@@](C)(C(=O)O)CCC[C@]21C,6.7,–,–
–,CC(C)(O)c1ccc2c(c1)C(=O)C[C@H]1[C@@](C)(CO)CCC[C@]21C,–,–,inactive
–,C[C@@]12COC(=O)[C@]1(C)[C@@H](OC(=O)c1ccccc1)[C@]13CC(=O)O[C@@]1(C)CC[C@]23O,–,–,inactive
66.7,C[C@@H]1CC[C@@]23O[C@@]4(O)C[C@@]12[C@@H](O)C(=O)OC[C@@]3(CO)[C@@]4(C)O,3,200,–
–,C[C@]1(CO)CCC[C@]2(C)c3ccc([C@@](C)(O)CO)cc3CC[C@@H]12,–,–,inactive
66.7,CC1=C(C(=O)O[C@@]23OC[C@]4(C)[C@@]5(O)CC[C@@H](C)[C@@]5(CC(=O)[C@]24C)[C@H]3O)CCC1=O,3,200,–
22.2,C[C@](O)(CO)c1ccc2c(c1)CC[C@H]1[C@@](C)(C(=O)O)CCC[C@]21C,6.2,138.7,–
–,CC(C)(O)c1ccc2c(c1)C(=O)C[C@H]1[C@@](C)(C(=O)O)CCC[C@]21C,3.9,–,–
–,C[C@@H]1CC[C@@]23O[C@@]4(O)C[C@@]12[C@@H](O)C(=O)OC[C@@]3(CO[C@@H]1O[C@H](CO)[C@@H](O)[C@H](O)[C@H]1O)[C@@]4(C)O,–,–,inactive
